In ChEMBL document CHEMBL3046081, “Phytotoxic effect, uptake, and transformation of biochanin A in selected weed species” (J Agric Food Chem, 2012):
Active and inactive are the calls of the source. The calls are words filed in the database; no cut-off is given here.

What was measured:
[1] = tested on: Shoot; test: Drug metabolism in Echinochloa crus-galli (barnyard grass) shoot assessed as transformation to genistein at 400 uM after 14 days measured per gm of dry weight by LC-MS analysis; type: ADME; conditions: 336 h
Outline: (§1)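 Pregerminated seeds, 14 per container, transplanted onto 0.5% agar medium containing biochanin A. Grown at 24 ± 1 °C under a 16 h light/8 h dark photoperiod and harvested 14 days after transplanting. Roots and shoots collected separately, blotted, washed twice, then freeze-dried. Tissue extracted by ASE at 40 °C and analysed by LC-ESI-MS against commercial standards. Two replicates per treatment.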

[2] = tested on: Shoot; test: Drug metabolism in Echinochloa crus-galli (barnyard grass) shoot assessed as transformation to genistein at 20 uM after 14 days measured per gm of dry weight by LC-MS analysis; type: ADME; conditions: 336 h; outline: as §1
[3] = tested on: Shoot; test: Drug metabolism in Geranium molle shoot assessed as transformation to genistein at 400 uM after 14 days measured per gm of dry weight by LC-MS analysis; type: ADME; conditions: 336 h; outline: as §1
[4] = tested on: Shoot; test: Drug metabolism in Silene noctiflora shoot assessed as transformation to sissotrin at 400 uM after 14 days measured per gm of dry weight by LC-MS analysis; type: ADME; conditions: 336 h
Outline: (§2)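 Pregerminated seeds (14 per container) were grown on 20 mL 0.5% agar medium containing biochanin A, at 24 ± 1 °C with a 16 h light/8 h dark cycle. There were two replicates per treatment: 14 containers for S. noctiflora, 9 for G. molle and E. crus-galli. At 14 days, roots and shoots were harvested separately, washed, blotted and freeze-dried. Extraction was ASE at 40 °C, 1600 psi, 3 cycles. Analysis was LC-ESI-MS SIM against standards.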

[5] = tested on: Root; test: Drug metabolism in Geranium molle root assessed as transformation to sissotrin at 400 uM after 14 days measured per gm of dry weight by LC-MS analysis; type: ADME; conditions: 336 h; outline: as §1
[6] = tested on: Root; test: Drug metabolism in Silene noctiflora root assessed as transformation to sissotrin at 20 uM after 14 days measured per gm of dry weight by LC-MS analysis; type: ADME; conditions: 336 h; outline: as §1
[7] = tested on: Shoot; test: Drug metabolism in Silene noctiflora shoot assessed as transformation to p-coumaric acid at 400 uM after 14 days measured per gm of dry weight by LC-MS analysis; type: ADME; conditions: 336 h; outline: as §1
[8] = tested on: Root; test: Drug metabolism in Geranium molle root assessed as transformation to p-coumaric acid at 20 uM after 14 days measured per gm of dry weight by LC-MS analysis; type: ADME; conditions: 336 h; outline: as §1
[9] = tested on: Shoot; test: Drug metabolism in Silene noctiflora shoot assessed as transformation to genistein at 400 uM after 14 days measured per gm of dry weight by LC-MS analysis; type: ADME; conditions: 336 h; outline: as §1
[10] = tested on: Root; test: Drug metabolism in Echinochloa crus-galli (barnyard grass) root assessed as transformation to genistein at 400 uM after 14 days measured per gm of dry weight by LC-MS analysis; type: ADME; conditions: 336 h; outline: as §1
[11] = tested on: Root; test: Drug metabolism in Echinochloa crus-galli (barnyard grass) root assessed as transformation to genistein at 20 uM after 14 days measured per gm of dry weight by LC-MS analysis; type: ADME; conditions: 336 h; outline: as §1
[12] = tested on: Shoot; test: Drug metabolism in Geranium molle shoot assessed as transformation to dihydrobiochanin A at 400 uM after 14 days measured per gm of dry weight by LC-MS analysis; type: ADME; conditions: 336 h; outline: as §1
[13] = tested on: Shoot; test: Drug metabolism in Silene noctiflora shoot assessed as transformation to dihydrobiochanin A at 400 uM after 14 days measured per gm of dry weight by LC-MS analysis; type: ADME; conditions: 336 h; outline: as §1
[14] = tested on: Shoot; test: Drug metabolism in Silene noctiflora shoot assessed as transformation to dihydrobiochanin A at 20 uM after 14 days measured per gm of dry weight by LC-MS analysis; type: ADME; conditions: 336 h; outline: as §1
[15] = tested on: Shoot; test: Drug metabolism in Echinochloa crus-galli (barnyard grass) shoot assessed as transformation to pratensein at 20 uM after 14 days measured per gm of dry weight by LC-MS analysis; type: ADME; conditions: 336 h; outline: as §1
[16] = tested on: Shoot; test: Drug metabolism in Geranium molle shoot assessed as transformation to pratensein at 400 uM after 14 days measured per gm of dry weight by LC-MS analysis; type: ADME; conditions: 336 h; outline: as §1
[17] = tested on: Shoot; test: Drug metabolism in Geranium molle shoot assessed as transformation to pratensein at 20 uM after 14 days measured per gm of dry weight by LC-MS analysis; type: ADME; conditions: 336 h; outline: as §1
[18] = tested on: Shoot; test: Drug metabolism in Geranium molle shoot assessed as transformation to sissotrin at 400 uM after 14 days measured per gm of dry weight by LC-MS analysis; type: ADME; conditions: 336 h; outline: as §1
[19] = tested on: Shoot; test: Drug metabolism in Geranium molle shoot assessed as transformation to sissotrin at 20 uM after 14 days measured per gm of dry weight by LC-MS analysis; type: ADME; conditions: 336 h; outline: as §1
[20] = tested on: Root; test: Drug metabolism in Geranium molle root assessed as transformation to dihydrobiochanin A at 400 uM after 14 days measured per gm of dry weight by LC-MS analysis; type: ADME; conditions: 336 h; outline: as §1
[21] = tested on: Root; test: Drug metabolism in Silene noctiflora root assessed as transformation to dihydrobiochanin A at 400 uM after 14 days measured per gm of dry weight by LC-MS analysis; type: ADME; conditions: 336 h; outline: as §1
[22] = tested on: Shoot; test: Drug uptake in Geranium molle shoot at 400 uM after 14 days measured per gm of dry weight by LC-MS analysis; type: ADME; conditions: 336 h; outline: as §2
[23] = tested on: Shoot; test: Drug uptake in Silene noctiflora shoot at 400 uM after 14 days measured per gm of dry weight by LC-MS analysis; type: ADME; conditions: 336 h; outline: as §2
[24] = tested on: Shoot; test: Drug uptake in Silene noctiflora shoot at 20 uM after 14 days measured per gm of dry weight by LC-MS analysis; type: ADME; conditions: 336 h; outline: as §2
[25] = tested on: Root; test: Drug uptake in Echinochloa crus-galli (barnyard grass) root at 20 uM after 14 days measured per gm of dry weight by LC-MS analysis; type: ADME; conditions: 336 h; outline: as §2
[26] = tested on: Amaranthus caudatus; test: Phytotoxicity against Amaranthus caudatus assessed as root growth inhibition at 100 to 400 uM after 2 weeks by agar medium bioassay; type: functional, organism-based
Outline: (§3)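 Agar bioassay with eight biochanin A doses (0–400 µM). Seeds were pregerminated 48 h at room temperature, then 10 seedlings were placed per Petri dish and grown 2 weeks at 24 ± 1 °C under a 16 h light/8 h dark cycle. […]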

[27] = tested on: Lolium perenne; test: Phytotoxicity against Lolium perenne (perennial ryegrass) assessed as root growth inhibition at 100 to 400 uM after 2 weeks by agar medium bioassay; type: functional, organism-based; outline: as §3
[28] = tested on: Shoot; test: Drug metabolism in Silene noctiflora shoot assessed as transformation to pratensein at 400 uM after 14 days measured per gm of dry weight by LC-MS analysis; type: ADME; conditions: 336 h; outline: as §2
[29] = tested on: Root; test: Drug metabolism in Echinochloa crus-galli (barnyard grass) root assessed as transformation to pratensein at 400 uM after 14 days measured per gm of dry weight by LC-MS analysis; type: ADME; conditions: 336 h; outline: as §1
[30] = tested on: Root; test: Drug metabolism in Echinochloa crus-galli (barnyard grass) root assessed as transformation to pratensein at 20 uM after 14 days measured per gm of dry weight by LC-MS analysis; type: ADME; conditions: 336 h; outline: as §1
[31] = tested on: Root; test: Drug metabolism in Geranium molle root assessed as transformation to pratensein at 400 uM after 14 days measured per gm of dry weight by LC-MS analysis; type: ADME; conditions: 336 h; outline: as §1
[32] = tested on: Root; test: Drug metabolism in Geranium molle root assessed as transformation to pratensein at 20 uM after 14 days measured per gm of dry weight by LC-MS analysis; type: ADME; conditions: 336 h; outline: as §1
[33] = tested on: Root; test: Drug metabolism in Silene noctiflora root assessed as transformation to pratensein at 400 uM after 14 days measured per gm of dry weight by LC-MS analysis; type: ADME; conditions: 336 h; outline: as §1
[34] = tested on: Leaf; test: Drug recovery in leaf of Secale cereale (rye) at 50 ng/g by LC-MS analysis

Drug metabolism [1]: 0.2 µmol | Drug metabolism [2]: 0.28 µmol | Drug metabolism [3]: 0.12 µmol | Drug metabolism [4]: 4.34 µmol | Drug metabolism [5]: 123.61 µmol | Drug metabolism [6]: 1.72 µmol | Drug metabolism [7]: 0.01 µmol | Drug metabolism [8]: 0.06 µmol | Drug metabolism [9]: 0.15 µmol | Drug metabolism [10]: 0.12 µmol | Drug metabolism [11]: 0.07 µmol | Drug metabolism [12]: 0.02 µmol | Drug metabolism [13]: 0.02 µmol | Drug metabolism [14]: 0 µmol | Drug metabolism [15]: 0.47 µmol | Drug metabolism [16]: 0.05 µmol | Drug metabolism [17]: 0.02 µmol | Drug metabolism [18]: 2.41 µmol | Drug metabolism [19]: 1.5 µmol | Drug metabolism [20]: 0.31 µmol | Drug metabolism [21]: 0.07 µmol | Drug uptake [22]: 1.13 µmol | Drug uptake [23]: 1.11 µmol | Drug uptake [24]: 0.76 µmol | Drug uptake [25]: 1.75 µmol | Drug metabolism [28]: 0.06 µmol | Drug metabolism [29]: 0.35 µmol | Drug metabolism [30]: 0.38 µmol | Drug metabolism [31]: 0.32 µmol | Drug metabolism [32]: 0.66 µmol | Drug metabolism [33]: 0.11 µmol | Drug recovery [34]: 93%
Compound: COc1ccc(-c2coc3cc(O)cc(O)c3c2=O)cc1 [BIOCHANIN]
Activity [26]: inactive | Activity [27]: inactive
